One compound from ChEMBL document CHEMBL3856288, “Amidate Prodrugs of Deoxythreosyl Nucleoside Phosphonates as Dual Inhibitors of HIV and HBV Replication” (J Med Chem, 2016) can be followed below.

Series [1] relates to Human immunodeficiency virus 1. Nature of the series: Antiviral activity against HIV1 3B infected in human MT4 cells assessed as protection against virus-induced cytopathic effect after 5 days by MTT assay. The following applies: Human immunodeficiency virus 1, 3B, MT4, 120 h. It counts as functional, cell-based. In general terms: Protection from cytopathic effect is a common read-out in antiviral testing.

The nature of series [2]: Antiviral activity against HIV2 ROD infected in human MT4 cells assessed as protection against virus-induced cytopathic effect after 5 days by MTT assay. It counts as functional, cell-based, Human immunodeficiency virus type 2 (ISOLATE ROD). The following applies: Human immunodeficiency virus 2, MT4, 120 h.
A short description of series [3]: Cytotoxicity against human MT4 cells assessed as decrease in cell viability after 5 days by MTT assay. It counts as toxicity, cell-based. (In general: Formazan colour is commonly taken as a measure of viable cells.)
The nature of series [4]: Selectivity index, ratio of CC50 for human MT4 cells to EC50 for HIV1 3B infected in human MT4 cells. The series is classed as toxicity, cell-based. The following applies: read-out: Ratio CC50/EC50.
Series [5] is described as follows: Selectivity index, ratio of CC50 for human MT4 cells to EC50 for HIV2 ROD infected in human MT4 cells. It counts as toxicity, cell-based. The following applies: read-out: Ratio CC50/EC50.
The subject of series [6] is Hepatitis B virus. Nature of the series: Antiviral activity against HBV ayw1 infected in human HepG2(2.2.15) cells assessed as reduction in viral replication by measuring extracellular viral DNA copy number after 6 days by real-time qPCR method. The series is classed as functional, cell-based. The following applies: ayw1, HepG2 2.2.15, 144 h. The procedure, abridged:
(§1)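 HepG2 2.2.15 cells (stable line carrying two copies of the HBV ayw1 genome) were seeded at 1.5 × 10^4 cells/well in DMEM with 2% FBS and G418. After 16−24 h, compound was added in triplicate, and medium plus compound was renewed on day 3. On day 6, supernatant was Pronase-treated and extracellular HBV DNA was quantified by TaqMan qPCR against an HBV DNA standard curve to give EC50/EC90. Cell viability was read by MTS uptake to give CC50.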
(In qPCR the cycle at which signal appears reflects the starting amount.)

Series [7] in a line: Cytotoxicity against human HepG2(2.2.15) cells assessed as reduction in cell viability by MTS assay. The series is classed as toxicity, cell-based. The procedure, abridged: as §1
A short description of series [8]: Selectivity ratio of CC50 for human HepG2(2.2.15) cells to EC50 for reduction in HBV ayw1 extracellular DNA copy number. The following applies: read-out: Ratio CC50/EC50. The method, boiled down: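 HepG2 2.2.15 cells (two HBV ayw1 genome copies), 1.5 × 10^4 cells/well in DMEM with 2% FBS and G418; compound dosed in triplicate and medium renewed on day 3. On day 6, Pronase-treated supernatant HBV DNA measured by TaqMan qPCR against a standard curve, giving EC50. MTS uptake gave CC50, and the ratio was calculated from these.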

The test system of series [9] is Hepatitis B virus. Kind of series: Antiviral activity against HBV ayw1 infected in human HepG2(2.2.15) cells assessed as reduction in viral replication by measuring intracellular viral DNA copy number after 6 days by real-time qPCR method. It counts as functional, cell-based. The following applies: ayw1, HepG2 2.2.15, 144 h. The method, boiled down:
(§2)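 The protocol was the same as the primary HepG2 2.2.15 assay (triplicate dosing, medium plus compound renewed on day 3, 6-day course). At the end, total intracellular DNA was isolated from the cells and HBV DNA copy number was measured by TaqMan qPCR to give EC50/EC90. CC50 came from MTS viability, and SI was taken as CC50/EC50.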

Series [10] in a line: Selectivity ratio of CC50 for human HepG2(2.2.15) cells to EC50 for reduction in HBV ayw1 intracellular DNA copy number. It counts as ADME, cell-based. The following applies: read-out: Ratio CC50/EC50. The method, boiled down:
as §2

The nature of series [11]: Chemical stability of the compound in pH 1 phosphate buffer at 2 mg after 1 to 2 hrs by 31P NMR method. It counts as physicochemical. The procedure, abridged: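 Prodrug (2.0 mg) dissolved in 0.2 mL acetone-d6 plus 0.3 mL pH 1 buffer (equal parts 0.2 M HCl and 0.2 M KCl); in situ 31P NMR (202 MHz) at 37 °C, spectra recorded every 30 min over 14 h, tracking loss of the diastereomer peaks.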

The nature of series [12]: Chemical stability of the compound in pH 8 phosphate buffer assessed as parent compound remaining at 2 mg after 14 hrs by 31P NMR method. It counts as physicochemical. The following applies: read-out: Stability. The procedure, abridged: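 Prodrug (2 mg) in 0.2 mL acetone-d6 plus 0.3 mL pH 8 buffer (0.1 M Na2HPO4 adjusted with 0.1 M HCl); in situ 31P NMR (202 MHz) at 37 °C, spectra every 30 min over 14 h; parent remaining followed by diastereomer peak disappearance.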

Series [13] is described as follows: Drug metabolism in acetone-d6/pH 7.6 Trizma buffer assessed as baker's yeast carboxypeptidase Y-mediated (S)-2-((((3R,5R)-5-(6-amino-9H-purin-9-yl)tetrahydrofuran-3-yloxy)methyl)oxidophosphorylamino)-4-(isopentyloxy)-4-oxobutanoate formation at 1 mg after 3 hrs by RP-HPLC/mass spectra analysis. The series is classed as ADME. The following applies: saccharomyces cerevisiae, pH 7.6, 3 h.

Series [14] is described as follows: Half life in human liver S9 fraction at 100 uM by HPLC-UV method. The series is classed as ADME, subcellular. The method, boiled down:
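Incubation started by adding human liver S9 fraction (4 mg/mL) at 37 °C; aliquots at 0, 10, 20, 30, 60 min quenched in acetonitrile, centrifuged, supernatant analysed by C18 HPLC with UV at 260 nm; parent peak area versus time 0 gave percent remaining and half-life.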

Series [15] is described as follows: Half life in human liver microsomes at 0.1 uM in presence of NADPH-regenerating system by HPLC MS/MS method. It counts as ADME. The method, boiled down:
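Pooled liver microsomes preincubated 10 min at 37 °C with NADPH-regenerating system (1 mM NADP, 5 mM G6P, 1 U/mL G6PDHase) in phosphate buffer pH 7.4, 3 mM MgCl2, 1 mM EDTA; compound added at 0.1 μM final; samples at 0, 15, 30, 45, 60 min quenched in acetonitrile/methanol, analysed by HPLC MS/MS.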

For the compound `CC(C)CCOC(=O)C[C@H](NP(=O)(CO[C@H]1CO[C@@H](n2cnc3c(N)ncnc32)C1)Oc1ccccc1)C(=O)OCCC(C)C` (some centres not stated), the EC50 (usually the concentration needed to bring the measured effect to its halfway point) in series [1] was 21.6 nM; in [2], 3.6 nM; with Hepatitis B virus [6] it was 10 nM; with Hepatitis B virus [9], less than 10 nM. The CC50 (in general, the concentration that lowers cell viability or growth by half) at 120 h in series [3] is 16900 nM. Also, the selectivity ratio is 792 in series [4], 4810 in [5], more than 1250 in series [8] and 8810 in series [10]. Also, the EC90 (usually the concentration at which the effect reaches the 90% level) came out at 980 nM with Hepatitis B virus [6] and 360 nM in the series on Hepatitis B virus [9]. Moreover, the CC50 in series [7] came to 35200 nM. The Stability result in [11] is listed as “Unstable”. The remaining at 14 h in series [12] came out at 43%. Also, in series [13], the Drug metabolism result is “Metabolite_Detected”. Further, in [14], the half-life (commonly how long it takes for the measured level to halve) at 100 µM turned out to be 12.1 min. In addition, the half-life at 0.1 µM in [15] was found to be 8 min.
